Values after ≈ are worked out from the molar mass of the structure shown.
Columns and labels:
[1] = test system: Staphylococcus epidermidis; assay: Antibacterial activity against oxacillin resistant Staphylococcus epidermidis 012GO42; assay type: functional
Procedure, shortened: (§1)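 MIC read after 24 h incubation by two-fold broth microdilution. Strains are tested with their labelled resistance phenotypes (ofloxacin, oxacillin, erythromycin, novobiocin, teicoplanin or vancomycin resistance, as given in each strain designation).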

[2] = In vitro activity against Staphylococcus aureus DNA gyrase subunit B supercoiling, expressed as IC50 novobiocin / IC50 compound; assay type: functional
[3] = test system: Streptococcus pyogenes; assay: Antibacterial activity tested against Streptococcus pyogenes 02AIUC1; assay type: functional
Procedure, shortened: (§2)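 MIC by 2-fold broth microdilution, read after 24 h incubation; strain resistance phenotypes noted.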

[4] = test system: Enterococcus faecium; assay: Antibacterial activity against vancomycin, teicoplanin, erythromycin resistant Enterococcus faecium; assay type: functional; procedure, shortened: as §1
[5] = test system: Staphylococcus aureus; assay: Antibacterial activity against ofloxacin,oxacillin,erythromycin resistant Staphylococcus aureus 011GO64.; assay type: functional; procedure, shortened: as §1
[6] = test system: Staphylococcus aureus; assay: Antibacterial activity tested against novobiocin resistant Staphylococcus aureus 011HT1; assay type: functional; procedure, shortened: as §2
[7] = test system: Staphylococcus aureus; assay: Antibacterial activity against Staphylococcus aureus 011HT3; assay type: functional; procedure, shortened: as §2
[8] = test system: Escherichia coli; assay: In vitro activity against Escherichia coli DNA gyrase subunit B supercoiling, expressed as IC50 novobiocin / IC50 compound; assay type: functional
[9] = test system: DNA gyrase (Staphylococcus aureus); assay: In vitro activity against Staphylococcus aureus DNA gyrase supercoiling, expressed as IC50 novobiocin / IC50 compound

SMILES | MIC [1] [µg/mL] | Ratio [2] | MIC [3] [µg/mL] | MIC [4] [µg/mL] | MIC [5] [µg/mL] | MIC [6] [µg/mL] | MIC [7] [µg/mL] | Ratio [8] | Ratio [9]
C#CCONC(=O)O[C@H]1[C@@H](O)[C@H](Oc2ccc3c(=O)c(C(=O)NOC)c(O)oc3c2C)OC(C)(C)[C@@H]1OC | 0.08 (≈ 0.149 µM) | 11.1 | 0.6 (≈ 1.12 µM) | 2.5 (≈ 4.66 µM) | 0.6 (≈ 1.12 µM) | 10 (≈ 18.6 µM) | 0.08 (≈ 0.149 µM) | – | –
C#CCNC(=O)O[C@H]1[C@@H](O)[C@H](Oc2ccc3c(=O)c(C(=O)OCC)c(O)oc3c2C)OC(C)(C)[C@@H]1OC | 20 (≈ 38.5 µM) | – | > 40 | > 40 | – | > 40 | 40 (≈ 77 µM) | 0.38 | –
CO[C@@H]1[C@@H](OC(N)=O)[C@@H](O)[C@H](Oc2ccc3c(O)c(NC(=O)c4ccc(O)c(CC=C(C)C)c4)c(=O)oc3c2C)OC1(C)C [NOVOBIOCIN] | < 0.04 | – | 0.3 (≈ 0.49 µM) | 0.6 (≈ 0.979 µM) | – | 10 (≈ 16.3 µM) | < 0.04 | – | –
CCONC(=O)OC1[C@@H](O)[C@H](Oc2ccc3c(O)c(C(=O)OCC)c(=O)oc3c2C)OC(C)(C)[C@@H]1OC (single isomer, unassigned) | > 40 | – | 40 (≈ 76.1 µM) | > 40 | – | > 40 | 20 (≈ 38.1 µM) | 2 | –
C#CCONC(=O)O[C@H]1[C@@H](O)[C@H](Oc2ccc3c(=O)c(/C(C)=N/OC)c(O)oc3c2C)OC(C)(C)[C@@H]1OC | 0.08 (≈ 0.15 µM) | 12.5 | 0.6 (≈ 1.12 µM) | 2.5 (≈ 4.68 µM) | 0.15 (≈ 0.281 µM) | 5 (≈ 9.35 µM) | 0.15 (≈ 0.281 µM) | – | –
C#CCONC(=O)O[C@H]1[C@@H](O)[C@H](Oc2ccc3c(O)c(C(=O)NCCN4CCOCC4)c(=O)oc3c2C)OC(C)(C)[C@@H]1OC | 0.08 (≈ 0.129 µM) | 2.6 | 1.2 (≈ 1.94 µM) | 2.5 (≈ 4.03 µM) | 0.08 (≈ 0.129 µM) | 1.2 (≈ 1.94 µM) | < 0.04 | – | –
C#CCONC(=O)O[C@H]1[C@@H](O)[C@H](Oc2ccc3c(=O)c(/C(C)=N/OCC)c(O)oc3c2C)OC(C)(C)[C@@H]1OC | 0.15 (≈ 0.273 µM) | 8.3 | 0.6 (≈ 1.09 µM) | 1.2 (≈ 2.19 µM) | 0.15 (≈ 0.273 µM) | 2.5 (≈ 4.56 µM) | 0.08 (≈ 0.146 µM) | – | –
C#CCONC(=O)O[C@H]1[C@@H](O)[C@H](Oc2ccc3c(O)c(C(=O)NCCO)c(=O)oc3c2C)OC(C)(C)[C@@H]1OC | < 0.04 | 2.6 | 0.6 (≈ 1.09 µM) | 1.2 (≈ 2.18 µM) | 0.08 (≈ 0.145 µM) | 1.2 (≈ 2.18 µM) | < 0.04 | – | –
CCOC(=O)c1c(O)oc2c(C)c(O[C@@H]3OC(C)(C)[C@H](OC)[C@@H](OC(=O)NOC)[C@H]3O)ccc2c1=O | > 40 | – | > 40 | > 40 | – | > 40 | > 40 | 0.66 | –
C#CCONC(=O)O[C@H]1[C@@H](O)[C@H](Oc2ccc3c(=O)c(/C(C)=N/OCOCCOC)c(O)oc3c2C)OC(C)(C)[C@@H]1OC | 1.2 (≈ 1.97 µM) | 4 | 0.6 (≈ 0.986 µM) | 5 (≈ 8.22 µM) | 0.6 (≈ 0.986 µM) | 10 (≈ 16.4 µM) | 0.08 (≈ 0.131 µM) | – | –
C#CCONC(=O)O[C@H]1[C@@H](O)[C@H](Oc2ccc3c(O)c(/C(C)=N/OCc4ccsc4)c(=O)oc3c2C)OC(C)(C)[C@@H]1OC | < 0.04 | 1.3 | 0.15 (≈ 0.243 µM) | 0.6 (≈ 0.973 µM) | – | 2.5 (≈ 4.05 µM) | < 0.04 | – | –
C#CCONC(=O)O[C@H]1[C@@H](O)[C@H](Oc2ccc3c(O)c(C(=O)Nc4cccnc4)c(=O)oc3c2C)OC(C)(C)[C@@H]1OC | < 0.04 | 0.67 | 0.08 (≈ 0.137 µM) | 0.6 (≈ 1.03 µM) | – | 1.2 (≈ 2.06 µM) | < 0.04 | – | –
CO[C@@H]1[C@@H](OC(=O)c2ccc(C)[nH]2)[C@@H](O)[C@H](Oc2ccc3c(O)c(C(N)=O)c(=O)oc3c2C)OC1(C)C | – | – | 0.15 (≈ 0.29 µM) | 2.5 (≈ 4.84 µM) | – | 2.5 (≈ 4.84 µM) | < 0.04 | 1.67 | –
CCOC(=O)c1c(O)oc2c(C)c(O[C@@H]3OC(C)(C)[C@H](OC)[C@@H](OC(=O)NOC(C)C)[C@H]3O)ccc2c1=O | > 40 | – | > 40 | > 40 | – | > 40 | > 40 | 2 | –
C=CCONC(=O)O[C@H]1[C@@H](O)[C@H](Oc2ccc3c(=O)c(C(=O)OCC)c(O)oc3c2C)OC(C)(C)[C@@H]1OC | 20 (≈ 37.2 µM) | – | 20 (≈ 37.2 µM) | > 40 | 20 (≈ 37.2 µM) | > 40 | 10 (≈ 18.6 µM) | 2 | –
C#CCONC(=O)O[C@H]1[C@@H](O)[C@H](Oc2ccc3c(O)c(C(C)=O)c(=O)oc3c2C)OC(C)(C)[C@@H]1OC | < 0.04 | 8.1 | 0.3 (≈ 0.593 µM) | 1.2 (≈ 2.37 µM) | 0.6 (≈ 1.19 µM) | 2.5 (≈ 4.95 µM) | < 0.04 | – | –
CO/N=C(\C)c1c(O)oc2c(C)c(O[C@@H]3OC(C)(C)[C@H](OC)[C@@H](OC(=O)c4ccc(C)[nH]4)[C@H]3O)ccc2c1=O | – | – | 0.3 (≈ 0.551 µM) | 10 (≈ 18.4 µM) | – | 40 (≈ 73.5 µM) | 0.15 (≈ 0.275 µM) | 3.3 | –
CCOC(=O)c1c(O)oc2c(C)c(O[C@@H]3OC(C)(C)[C@H](OC)[C@@H](OC(=O)NC(C)C)[C@H]3O)ccc2c1=O | > 40 | – | > 40 | > 40 | – | > 40 | > 40 | 0.025 | –
CCOC(=O)c1c(O)oc2c(C)c(O[C@@H]3OC(C)(C)[C@H](OC)[C@@H](OC(N)=O)[C@H]3O)ccc2c1=O | – | – | > 40 | > 40 | – | > 40 | > 40 | 1.6 | –
CCOC(=O)c1c(O)oc2c(C)c(O[C@@H]3OC(C)(C)[C@H](OC)[C@@H](OC(=O)c4ccc(C)[nH]4)[C@H]3O)ccc2c1=O | – | – | 0.3 (≈ 0.55 µM) | 5 (≈ 9.17 µM) | – | > 20 | 0.3 (≈ 0.55 µM) | 3.1 | –
C#CCONC(=O)O[C@H]1[C@@H](O)[C@H](Oc2ccc3c(O)c(C(N)=O)c(=O)oc3c2C)OC(C)(C)[C@@H]1OC | < 0.04 | – | 0.6 (≈ 1.18 µM) | 0.08 (≈ 0.158 µM) | – | 0.3 (≈ 0.592 µM) | < 0.04 | 1 | –
C#CCONC(=O)O[C@H]1[C@@H](O)[C@H](Oc2ccc3c(=O)c(C(=O)NOCC)c(O)oc3c2C)OC(C)(C)[C@@H]1OC | 0.6 (≈ 1.09 µM) | 5.6 | 0.15 (≈ 0.272 µM) | 0.6 (≈ 1.09 µM) | 0.08 (≈ 0.145 µM) | 1.2 (≈ 2.18 µM) | < 0.04 | – | –
C=CCNC(=O)O[C@H]1[C@@H](O)[C@H](Oc2ccc3c(=O)c(C(=O)OCC)c(O)oc3c2C)OC(C)(C)[C@@H]1OC | 20 (≈ 38.3 µM) | – | > 40 | > 40 | – | > 40 | > 40 | 0.38 | –
CO[C@@H]1[C@@H](OC(=O)c2ccc(C)[nH]2)[C@@H](O)[C@H](Oc2ccc3c(O)c(C(C)=O)c(=O)oc3c2C)OC1(C)C | – | – | 0.3 (≈ 0.582 µM) | 2.5 (≈ 4.85 µM) | – | 5 (≈ 9.7 µM) | < 0.04 | 2 | –
C#CCONC(=O)O[C@H]1[C@@H](O)[C@H](Oc2ccc3c(O)c(C(=O)NOCC=C(C)C)c(=O)oc3c2C)OC(C)(C)[C@@H]1OC | 0.15 (≈ 0.254 µM) | 2 | 0.08 (≈ 0.135 µM) | 0.3 (≈ 0.508 µM) | – | 0.6 (≈ 1.02 µM) | < 0.04 | – | –
C#CCONC(=O)O[C@H]1[C@@H](O)[C@H](Oc2ccc3c(O)c(/C(C)=N/OCCN4CCOCC4)c(=O)oc3c2C)OC(C)(C)[C@@H]1OC | 0.15 (≈ 0.237 µM) | 4 | 1.2 (≈ 1.89 µM) | 20 (≈ 31.6 µM) | 0.6 (≈ 0.947 µM) | 5 (≈ 7.89 µM) | 0.15 (≈ 0.237 µM) | – | –
CC#CCONC(=O)O[C@H]1[C@@H](O)[C@H](Oc2ccc3c(=O)c(C(=O)OCC)c(O)oc3c2C)OC(C)(C)[C@@H]1OC | 10 (≈ 18.2 µM) | – | > 40 | > 40 | 40 (≈ 72.8 µM) | > 40 | 10 (≈ 18.2 µM) | – | 0.5
C#CCONC(=O)O[C@H]1[C@@H](O)[C@H](Oc2ccc3c(=O)c(C(=O)OCC)c(O)oc3c2C)OC(C)(C)[C@@H]1OC | 0.3 (≈ 0.56 µM) | – | 20 (≈ 37.3 µM) | 10 (≈ 18.7 µM) | 2.5 (≈ 4.67 µM) | > 40 | 1.2 (≈ 2.24 µM) | 5.6 | –
